Screening results deposited in PubChem by several laboratories.
GRIN3A LBD mod = modulators (binders) of human NR3A ligand-binding domain; NR3A LBD differential scanning fluorimetry, Tm shift; 0% = protein alone, 100% = glycine-bound protein; Tm shift relative to glycine control, % at 25 µM; 340,000 tested, 2.5% active;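 active = melting temperature shift of at least 10% of the positive control shift, at one fixed dose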
pPAFAH inh = pPAFAH (human) enzyme inhibition; 330,000 tested, 1.5% active; AID 463082; recombinant pPAFAH, FP-rhodamine probe fluorescence polarization; inhibition, % at 3.39 µM;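 active = inhibition above the mean inhibition across the screen plus 3 SD, cut at about 25% in these data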;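 also: inhibitors block binding of the rhodamine activity-based probe so polarization drops; 0% = enzyme with DMSO and 100% = wells lacking pPAFAH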
PAFAH2 FP inh = PAFAH2 (human) inhibition; 340,000 tested, 0.99% active; AID 492956; inhibition, % at 3.39 µM; Q99487; recombinant PAFAH2, FP-rhodamine activity probe, fluorescence polarization;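 active = inhibition above the mean over all tested compounds plus 3 SD, cut at about 30% in these data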;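 also: inhibitors block probe labeling of enzyme so polarization drops; 0% = enzyme with DMSO and 100% = wells lacking PAFAH2 protein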
PAFAH1B3 inh = inhibitors of human PAFAH1B3. Q15102. recombinant PAFAH1B3, FP-rhodamine probe, fluorescence polarization. inhibition, % at 3.39 µM. 340,000 tested, 0.28% active;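 active = inhibition above the screen-wide average of all tested compounds plus 3 SD, cut at about 25% in these data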;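 also: 0% = enzyme with DMSO only and 100% = wells lacking PAFAH1B3 protein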
Target sequence (Q15102 whole entry, looked up): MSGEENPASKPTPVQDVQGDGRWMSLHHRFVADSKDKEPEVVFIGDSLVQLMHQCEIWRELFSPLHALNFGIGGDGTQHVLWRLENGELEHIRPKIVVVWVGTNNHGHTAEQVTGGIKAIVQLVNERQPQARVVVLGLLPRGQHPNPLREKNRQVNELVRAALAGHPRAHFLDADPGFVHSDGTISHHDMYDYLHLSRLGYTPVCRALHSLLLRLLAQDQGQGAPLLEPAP
UCH37 DUB inh = inhibitors of human deubiquitinating enzyme UCH37 | Q9Y5K5 | purified proteasome/UCH37, Ub-AMC cleavage fluorescence | inhibition, % (test concentration not listed) | 330,000 tested, 0.33% active | AID 588478;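 active = mean inhibition over replicate wells above about 20%, limit read from the data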;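 also: 0% = compound-free wells with enzyme and 100% = wells lacking proteasome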
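Material: human UCH37 enzyme supplied as purified proteasome complex. Measure: % inhibition of Ub-AMC cleavage fluorescence. Medium: pH 7.4 Tris-HCl (50 mM) with ovalbumin, ATP-MgCl2, DTT. Times: 30 min preincubation with enzyme, 25 min cleavage at room temperature. Detection: AMC fluorescence intensity at 355/460 nm.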
PAFAH1B2 inh = inhibitors of human PAFAH1B2 | inhibition, % at 3.39 µM | P68402 | 340,000 tested, 1.2% active | recombinant PAFAH1B2, FP-rhodamine activity probe, fluorescence polarization;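 active = inhibition above the mean of all tested compounds plus 3 SD, cut at about 24% in these data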;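 also: 0% = enzyme with DMSO and 100% = wells lacking PAFAH1B2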
Target sequence (P68402 whole entry, looked up): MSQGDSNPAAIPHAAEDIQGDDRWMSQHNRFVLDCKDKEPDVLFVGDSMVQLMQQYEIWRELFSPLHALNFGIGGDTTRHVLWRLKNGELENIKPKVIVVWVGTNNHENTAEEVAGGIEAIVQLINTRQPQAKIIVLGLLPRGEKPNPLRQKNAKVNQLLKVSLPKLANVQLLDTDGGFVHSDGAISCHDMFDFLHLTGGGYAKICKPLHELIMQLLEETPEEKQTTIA
PAFAH2 confirm = PAFAH2 (human) inhibition, confirmed; recombinant PAFAH2, FP-rhodamine activity probe, fluorescence polarization; inhibition, % at 3.39 µM; 2,300 tested, 65% active; shares compounds with PAFAH2 FP inh;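 active = mean inhibition over three repeats above a set limit taken from the earlier primary screen, cut at about 30% in these data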;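 also: inhibitor blocks binding of rhodamine activity probe so polarization falls; 0% = enzyme with DMSO and 100% = wells lacking PAFAH2 protein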
Starred values were filed as active, the others as inactive; nt = no result shown. Shown are actives, neighbours in structure and some others; about 4.8% of the full set was active somewhere.

SMILES	GRIN3A LBD mod	pPAFAH inh	PAFAH2 FP inh	PAFAH1B3 inh	UCH37 DUB inh	PAFAH1B2 inh	PAFAH2 confirm
CN(C)S(=O)(=O)c1ccc(Cl)c(NC(=O)COC(=O)/C=C/c2ccc(S(=O)(=O)N3CCOCC3)cc2)c1	3	-1	31*	5	2	-1	26
Cc1nn(C2CCS(=O)(=O)C2)c(Cl)c1/C=C/C(=O)OCC(=O)Nc1ccccc1OC(F)F (centres undefined)	7	0	50*	-3	-1	4	43*
Cc1ccc(N2CCN(C(=O)CNS(=O)(=O)c3ccc(Br)s3)CC2C)cc1 (centres undefined)	-1	3	36*	5	1	12	24
COc1ccc(C=NNc2nc(Nc3ccccc3)nc(N3CCCCC3)n2)cc1OC	nt	nt	nt	nt	7	nt	nt
O=C(COC(=O)c1ccc(OC(F)F)cc1)NCCC1=CCCCC1	-1	22	41*	-2	-1	1	15
O=C(Cn1nnc(-c2ccccc2NC(=O)c2ccco2)n1)Nc1ccccc1	3	0	-5	-6	-1	-2	nt
CC(C)=CC(=O)OCC(=O)Nc1ccc(SC(F)F)cc1	-2	21	78*	1	3	0	85*
Cc1cccc(C(=O)OCC(=O)Nc2ccc3c(c2)OCCO3)c1	2	5	61*	5	3	4	58*
O=c1[nH]c(/C=C/c2cccc([N+](=O)[O-])c2)c([N+](=O)[O-])c(=O)[nH]1	-2	7	13	3	10	7	nt
CCOC(=O)c1c(C)oc2cc(Br)c(O)c(Br)c12	-1	8	43*	4	0	1	31*
Cc1cc(Cl)nc(-n2nc(C)cc2C)n1	-5	-2	nt	nt	3	nt	nt
N#CCC(=O)Nc1ccc(C(=O)OCC(=O)N2CCCC2=O)cc1	0	-1	5	6	3	-3	nt
Cc1nc(C)c(C(=O)OCC(=O)NCc2ccccc2Cl)s1	0	12	70*	5	4	3	63*
O=C1/C(=C/Nc2ccc3c(c2)OCO3)CCc2ccccc21	-4	17	16	8	-7	7	nt
Cc1ccc(N/N=C/c2c(O)cc(C)oc2=O)cc1	-1	2	5	3	nt	6	nt
CC(C)(C)OC(=O)C[C@H]1C/C=C\C[C@@H](CC(=O)N[C@H](CO)Cc2ccccc2)C(=O)NC[C@H](c2ccccc2)OC1=O	-1	3	52*	0	1	10	8
Nc1ccccc1Sc1ccccc1[N+](=O)[O-]	-1	11	5	3	6	-2	nt
CN(C)S(=O)(=O)c1ccc(Cl)c(NC(=O)COC(=O)c2ccc3c(c2)NC(=O)CS3)c1	2	0	48*	1	-1	1	40*
O=C(COC(=O)c1cccs1)NC1CCCCC1	1	12	76*	3	1	5	85*
O=C(COc1ccc(Cl)cc1)NCC(=O)NN=Cc1cccs1	nt	nt	nt	nt	4	nt	nt
CCCCOc1ccc(CCC(=O)NN=Cc2ccco2)cc1	nt	nt	nt	nt	4	nt	nt
Cc1ccc(-c2ccc(CCC(=O)O)n2-c2ccc(O)cc2)cc1	-1	21	-5	6	-3	13	nt
O=C(NCCCN1CCOCC1)C(=O)NN=Cc1c(Cl)cccc1Cl	nt	nt	nt	nt	4	nt	nt
Cc1ccc(C(=O)OCC(=O)NCc2cccs2)s1	-1	nt	65*	1	1	2	57*
COc1cccc(/C=C/C(=O)OCC(=O)Nc2cccc(S(=O)(=O)NC3=NCCCCC3)c2)c1	2	-1	50*	8	-20	5	42*
SMILES	GRIN3A LBD mod	pPAFAH inh	PAFAH2 FP inh	PAFAH1B3 inh	UCH37 DUB inh	PAFAH1B2 inh	PAFAH2 confirm
Nc1ccc(C(=O)OCC(=O)N2CCc3ccccc3C2)cc1[N+](=O)[O-]	-1	4	51*	1	5	4	46*
Cc1cc(C)c2nc(NNC(=O)c3ccc(S(=O)(=O)N4CCc5ccccc5C4)cc3)sc2c1	5	12	-3	9	3	10	nt
CN(C)c1ccc(C=Nn2c(C3CCCCC3)n[nH]c2=S)cc1	nt	nt	nt	nt	4	nt	nt
Cc1ccc(S(=O)(=O)N(C)C)cc1NC(=O)COC(=O)C1CC1	1	1	43*	-1	4	1	34*
Cc1ccc(CCNC(=O)C2CCC(=O)N2C(C)C)cc1 (centres undefined)	0	7	1	3	2	11	nt
NC(=O)Nc1ccc(C(=O)OCC(=O)Nc2ccc(Cl)cn2)cc1	4	9	82*	5	4	5	72*
Cc1ccc2[nH]c(O)c(N=Nc3nc4ccccc4s3)c2c1	-2	0	55*	-2	6	5	36*
COc1ccc(C(=O)O/N=C(\N)Cc2cccs2)cc1OC	-2	13	79*	6	1	2	76*
C=CCNC(=S)NN=C(C)c1cccc(NC(C)=O)c1	nt	nt	nt	nt	5	nt	nt
Nc1scc2c(C(=O)NN=Cc3ccc(Cl)cc3)nn(-c3ccccc3)c(=O)c12	nt	nt	nt	nt	9	nt	nt
CC1=C(Nc2ccc(C(=O)O)cc2)C(=O)c2ccccc2C1=O	-2	2	1	13	8	6	nt
Cc1cc(C(=O)NN=Cc2c(C)[nH]c3ccccc23)n[nH]1	nt	nt	nt	nt	5	nt	nt
CC(=NNC(=O)CNc1ccc(C)cc1)c1ccc(Cl)cc1	nt	nt	nt	nt	1	nt	nt
CCOC(=O)c1c(Nc2ccc(Cl)cc2)sc(C=C2C=Nc3ccccc32)c1O	nt	nt	nt	nt	8	nt	nt
CC(CC(C)C)=NNC(=O)Nc1ccccc1	nt	nt	nt	nt	2	nt	nt
O=C(COC(=O)C1CC2C=CC1C2)NCc1ccco1 (centres undefined)	0	16	32*	3	4	1	12
CC(=O)c1ccc(NC(=S)NC(=O)/C=C/c2ccccc2)cc1	4	-3	-10	9	11	1	nt
O=C(COC(=O)c1ccc2c(c1)OCO2)Nc1ncc(Cl)cc1Cl	-1	10	40*	2	1	4	37*
COc1ccc(C=NNC(=O)CN(Cc2ccccc2)S(=O)(=O)c2ccc3c(c2)OCCO3)cc1	nt	nt	nt	nt	1	nt	nt
Cc1ccc(S(=O)(=O)ON=C2CCCc3occc32)cc1	nt	nt	nt	nt	3	nt	nt
CCn1c(=O)cc(SCC(=O)N(C)Cc2ccccc2)c2ccccc21	-1	10	10	3	-2	4	nt
COc1cccc(NC(=O)COC(=O)c2cc(S(=O)(=O)N3CCOCC3)ccc2C)c1	2	3	35*	6	1	1	21
Cc1cc([N+](=O)[O-])ccc1-c1ccc(C=NNC(=O)Cc2ccccc2)o1	nt	nt	nt	nt	3	nt	nt
Cc1ccc(NC(=O)COC(=O)C2CC2)c(Br)c1	-1	20	55*	10	3	4	39*
